Results reported in ChEMBL document CHEMBL5724801, “EUbOPEN Chemogenomics Library - Multiplex” (2024).
Where “and” joins values, the source holds several entries; their conditions need not be identical. Identical values can stand only once.

System: HEK-293T
Test: Multiplex assay against HEK293T
Type: toxicity, cell-based
Settings: human
How it was run: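 Tubulin, mitochondrial-mass and membrane-permeability phenotypes are per cents of healthy-nucleus cells. Cells were gated by CellPathfinder machine learning into Hoechst high-intensity objects or normal cells, normal cells into healthy, pyknosed or fragmented nuclei, and pyknosed cells into mitotic or apoptotic. Before that, live cells stained at seeding with Hoechst33342, BioTracker Green Microtubule Cytoskeleton Dye, MitoTracker Red and Annexin V Alexa Fluor 680 were imaged on a CQ1 microscope at 37°C and 5% CO2 after compound addition.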

[1] = 12 h, 1 µM, compound concentration 1 uM
[2] = 12 h, 10 µM, compound concentration 10 uM
[3] = 24 h, 1 µM, compound concentration 1 uM
[4] = 24 h, 10 µM, compound concentration 10 uM
[5] = 48 h, 1 µM, compound concentration 1 uM
[6] = 48 h, 10 µM, compound concentration 10 uM

Structure (SMILES): C=CCN1C[C@H](C(=O)N(CCCN(C)C)C(=O)NCC)C[C@@H]2c3cccc4[nH]cc(c34)C[C@H]21 [CABERGOLINE]
- Population Apoptotic (%) [1]: 36% and 37%
- Population Fragmented Nuclei (%) [1]: 4% and 5%
- Population Healthy Nuclei (%) [1]: 76% and 79%
- Population Hoechst High Intensity Objects (%) [1]: 8%
- Population Membrane Permeable-Phenotype (%) [1]: 0%
- Population Mitochondria Different-Phenotype (%) [1]: 51% and 68%
- Population Mitotic Cells (%) [1]: 63% and 62%
- Population Normal (%) [1]: 91%
- Population Pyknosed Nuclei (%) [1]: 18% and 14%
- Population Tubulin-Different-Phenotype (%) [1]: 41% and 24%
- Total Cell Count [1]: 370 and 322
- Population Apoptotic (%) [2]: 53% and 60%
- Population Fragmented Nuclei (%) [2]: 8% and 6%
- Population Healthy Nuclei (%) [2]: 76% and 78%
- Population Hoechst High Intensity Objects (%) [2]: 12% and 8%
- Population Membrane Permeable-Phenotype (%) [2]: 0%
- Population Mitochondria Different-Phenotype (%) [2]: 65% and 81%
- Population Mitotic Cells (%) [2]: 46% and 40%
- Population Normal (%) [2]: 87% and 91%
- Population Pyknosed Nuclei (%) [2]: 14%
- Population Tubulin-Different-Phenotype (%) [2]: 54% and 55%
- Total Cell Count [2]: 438 and 371
- Population Apoptotic (%) [3]: 43% and 40%
- Population Fragmented Nuclei (%) [3]: 9% and 6%
- Population Healthy Nuclei (%) [3]: 80% and 83%
- Population Hoechst High Intensity Objects (%) [3]: 4% and 6%
- Population Membrane Permeable-Phenotype (%) [3]: 1% and 0%
- Population Mitochondria Different-Phenotype (%) [3]: 29% and 46%
- Population Mitotic Cells (%) [3]: 56% and 59%
- Population Normal (%) [3]: 95% and 93%
- Population Pyknosed Nuclei (%) [3]: 10% and 9%
- Population Tubulin-Different-Phenotype (%) [3]: 20% and 19%
- Total Cell Count [3]: 512 and 406
- Population Apoptotic (%) [4]: 37% and 42%
- Population Fragmented Nuclei (%) [4]: 10%
- Population Healthy Nuclei (%) [4]: 77% and 79%
- Population Hoechst High Intensity Objects (%) [4]: 8% and 12%
- Population Membrane Permeable-Phenotype (%) [4]: 0%
- Population Mitochondria Different-Phenotype (%) [4]: 51% and 64%
- Population Mitotic Cells (%) [4]: 62% and 57%
- Population Normal (%) [4]: 91% and 87%
- Population Pyknosed Nuclei (%) [4]: 11% and 9%
- Population Tubulin-Different-Phenotype (%) [4]: 48% and 43%
- Total Cell Count [4]: 556 and 425
- Population Apoptotic (%) [5]: 13% and 35%
- Population Fragmented Nuclei (%) [5]: 12% and 11%
- Population Healthy Nuclei (%) [5]: 80% and 81%
- Population Hoechst High Intensity Objects (%) [5]: 4% and 3%
- Population Membrane Permeable-Phenotype (%) [5]: 1%
- Population Mitochondria Different-Phenotype (%) [5]: 21% and 23%
- Population Mitotic Cells (%) [5]: 86% and 65%
- Population Normal (%) [5]: 95% and 96%
- Population Pyknosed Nuclei (%) [5]: 7% and 6%
- Population Tubulin-Different-Phenotype (%) [5]: 16% and 10%
- Total Cell Count [5]: 763 and 633
- Population Apoptotic (%) [6]: 26% and 43%
- Population Fragmented Nuclei (%) [6]: 13% and 10%
- Population Healthy Nuclei (%) [6]: 76% and 82%
- Population Hoechst High Intensity Objects (%) [6]: 5% and 6%
- Population Membrane Permeable-Phenotype (%) [6]: 0%
- Population Mitochondria Different-Phenotype (%) [6]: 35% and 32%
- Population Mitotic Cells (%) [6]: 73% and 56%
- Population Normal (%) [6]: 94% and 93%
- Population Pyknosed Nuclei (%) [6]: 9% and 6%
- Population Tubulin-Different-Phenotype (%) [6]: 25% and 20%
- Total Cell Count [6]: 786 and 676

Structure (SMILES): COc1cc(N2CCN(C)CC2)ccc1Nc1nccc(-c2cn(C)c3cnccc23)n1
- Population Apoptotic (%) [1]: 10.14% and 10.53%
- Population Fragmented Nuclei (%) [1]: 3.23% and 1.83%
- Population Hoechst High Intensity Objects (%) [1]: 0%
- Population Membrane Permeable-Phenotype (%) [1]: 0%
- Population Mitotic Cells (%) [1]: 89.86% and 89.47%
- Population Normal (%) [1]: 100%
- Population Pyknosed Nuclei (%) [1]: 31.8% and 87.16%
- Population Apoptotic (%) [2]: 19.35% and 16.13%
- Population Fragmented Nuclei (%) [2]: 1.59% and 4.51%
- Population Hoechst High Intensity Objects (%) [2]: 0%
- Population Membrane Permeable-Phenotype (%) [2]: 0.4% and 2.94%
- Population Mitotic Cells (%) [2]: 80.65% and 83.87%
- Population Normal (%) [2]: 100%
- Total Cell Count [2]: 314 and 133
- Population Apoptotic (%) [3]: 19.27% and 15.66%
- Population Fragmented Nuclei (%) [3]: 1.54% and 3.91%
- Population Healthy Nuclei (%) [3]: 81.64% and 31.25%
- Population Hoechst High Intensity Objects (%) [3]: 0%
- Population Membrane Permeable-Phenotype (%) [3]: 1.13% and 2.5%
- Population Mitochondria Different-Phenotype (%) [3]: 11.15% and 10%
- Population Mitotic Cells (%) [3]: 80.73% and 84.34%
- Population Normal (%) [3]: 100%
- Population Tubulin-Different-Phenotype (%) [3]: 12.1% and 5%
- Population Apoptotic (%) [4]: 27.27% and 28.81%
- Population Fragmented Nuclei (%) [4]: 2.49% and 1.67%
- Population Healthy Nuclei (%) [4]: 87.23% and 49.17%
- Population Hoechst High Intensity Objects (%) [4]: 0%
- Population Membrane Permeable-Phenotype (%) [4]: 1.07% and 6.78%
- Population Mitochondria Different-Phenotype (%) [4]: 7.5% and 3.39%
- Population Mitotic Cells (%) [4]: 72.73% and 71.19%
- Population Normal (%) [4]: 100%
- Population Tubulin-Different-Phenotype (%) [4]: 26.07% and 10.17%
- Total Cell Count [4]: 321 and 120
- Population Apoptotic (%) [5]: 7.58% and 13.11%
- Population Fragmented Nuclei (%) [5]: 2.6% and 3.77%
- Population Healthy Nuclei (%) [5]: 85.55% and 57.86%
- Population Hoechst High Intensity Objects (%) [5]: 0.09% and 0.62%
- Population Membrane Permeable-Phenotype (%) [5]: 3.57% and 0%
- Population Mitochondria Different-Phenotype (%) [5]: 18.99% and 33.7%
- Population Mitotic Cells (%) [5]: 92.42% and 86.89%
- Population Normal (%) [5]: 99.91% and 99.38%
- Population Apoptotic (%) [6]: 20% and 25%
- Population Fragmented Nuclei (%) [6]: 4.38% and 4.51%
- Population Healthy Nuclei (%) [6]: 87.29% and 74.44%
- Population Hoechst High Intensity Objects (%) [6]: 0%
- Population Membrane Permeable-Phenotype (%) [6]: 2.86% and 0%
- Population Mitochondria Different-Phenotype (%) [6]: 21.24% and 29.29%
- Population Mitotic Cells (%) [6]: 80% and 75%
- Population Normal (%) [6]: 100%
- Population Pyknosed Nuclei (%) [6]: 8.33% and 21.05%

Structure (SMILES): CC(C)[C@H](C(=O)Nc1ccc(C(=O)NO)cc1)c1ccccc1 [AR-42]
- Population Apoptotic (%) [1]: 11.9% and 3.88%
- Population Fragmented Nuclei (%) [1]: 1.31% and 2.38%
- Population Healthy Nuclei (%) [1]: 54.83% and 20.83%
- Population Hoechst High Intensity Objects (%) [1]: 0% and 0.59%
- Population Membrane Permeable-Phenotype (%) [1]: 0.95% and 0%
- Population Mitochondria Different-Phenotype (%) [1]: 22.38% and 11.43%
- Population Mitotic Cells (%) [1]: 88.1% and 96.12%
- Population Normal (%) [1]: 100% and 99.41%
- Population Pyknosed Nuclei (%) [1]: 43.86% and 76.79%
- Total Cell Count [1]: 383 and 169
- Population Apoptotic (%) [2]: 11.02% and 12.75%
- Population Fragmented Nuclei (%) [2]: 2.96% and 3.72%
- Population Hoechst High Intensity Objects (%) [2]: 0.37% and 0%
- Population Membrane Permeable-Phenotype (%) [2]: 0% and 3.12%
- Population Mitotic Cells (%) [2]: 88.98% and 87.25%
- Population Normal (%) [2]: 99.63% and 100%
- Population Pyknosed Nuclei (%) [2]: 43.7% and 79.26%
- Population Tubulin-Different-Phenotype (%) [2]: 5.56% and 9.38%
- Total Cell Count [2]: 271 and 188
- Population Apoptotic (%) [3]: 31.4% and 16.41%
- Population Fragmented Nuclei (%) [3]: 3.26% and 2.2%
- Population Healthy Nuclei (%) [3]: 63.86% and 27.47%
- Population Hoechst High Intensity Objects (%) [3]: 0%
- Population Membrane Permeable-Phenotype (%) [3]: 0.43% and 0%
- Population Mitochondria Different-Phenotype (%) [3]: 22.55% and 10%
- Population Mitotic Cells (%) [3]: 68.6% and 83.59%
- Population Normal (%) [3]: 100%
- Population Pyknosed Nuclei (%) [3]: 32.88% and 70.33%
- Population Tubulin-Different-Phenotype (%) [3]: 18.3% and 14%
- Total Cell Count [3]: 368 and 182
- Population Apoptotic (%) [4]: 25.32% and 20.83%
- Population Fragmented Nuclei (%) [4]: 1.5% and 2.78%
- Population Healthy Nuclei (%) [4]: 68.8% and 30.56%
- Population Hoechst High Intensity Objects (%) [4]: 0% and 0.55%
- Population Membrane Permeable-Phenotype (%) [4]: 1.09% and 1.82%
- Population Mitochondria Different-Phenotype (%) [4]: 14.21% and 14.55%
- Population Mitotic Cells (%) [4]: 74.68% and 79.17%
- Population Normal (%) [4]: 100% and 99.45%
- Population Pyknosed Nuclei (%) [4]: 29.7% and 66.67%
- Population Tubulin-Different-Phenotype (%) [4]: 2.73% and 3.64%
- Total Cell Count [4]: 266 and 181
- Population Apoptotic (%) [5]: 38.66% and 18.09%
- Population Fragmented Nuclei (%) [5]: 3.58% and 2.58%
- Population Healthy Nuclei (%) [5]: 60.9% and 36.77%
- Population Hoechst High Intensity Objects (%) [5]: 1.18% and 0%
- Population Membrane Permeable-Phenotype (%) [5]: 0.49% and 3.51%
- Population Mitochondria Different-Phenotype (%) [5]: 58.33% and 29.82%
- Population Mitotic Cells (%) [5]: 61.34% and 81.91%
- Population Normal (%) [5]: 98.82% and 100%
- Population Pyknosed Nuclei (%) [5]: 35.52% and 60.65%
- Population Tubulin-Different-Phenotype (%) [5]: 21.57% and 47.37%
- Total Cell Count [5]: 339 and 155
- Population Apoptotic (%) [6]: 22.22% and 36.27%
- Population Fragmented Nuclei (%) [6]: 2.93% and 2.55%
- Population Healthy Nuclei (%) [6]: 66.95% and 32.48%
- Population Hoechst High Intensity Objects (%) [6]: 0.42% and 0%
- Population Membrane Permeable-Phenotype (%) [6]: 5% and 3.92%
- Population Mitochondria Different-Phenotype (%) [6]: 22.5% and 11.76%
- Population Mitotic Cells (%) [6]: 77.78% and 63.73%
- Population Normal (%) [6]: 99.58% and 100%
- Population Pyknosed Nuclei (%) [6]: 30.13% and 64.97%
- Population Tubulin-Different-Phenotype (%) [6]: 9.38% and 15.69%
- Total Cell Count [6]: 240 and 157
